ChEMBL document CHEMBL1154414, “In vitro and in vivo activities of T-705 against arenavirus and bunyavirus infections” (Antimicrob Agents Chemother, 2007)
Activity calls are given as the source filed them. The rule behind the calls is not given here.

Key:
Punta Toro virus [1] = test: Antiviral activity against 500 PFU Punta Toro virus Adames infected C57BL/6 mouse assessed as mean day of death at 75 mg/kg, po twice daily for 5 days administered 4 hrs before viral challenge; type: functional
Outline: (§1)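 Groups of 15 mice (25–30 placebo) were inoculated subcutaneously with PTV. Drug in 0.4% carboxymethylcellulose was given by oral gavage twice daily.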

Punta Toro virus [2] = test: Antiviral activity against 500 PFU Punta Toro virus Adames infected C57BL/6 mouse assessed as mean day of death at 25 mg/kg, po twice daily for 5 days administered 4 hrs before viral challenge; type: functional; outline: as §1
Pichinde virus [3] = test: Antiviral activity against Pichinde virus An 4763 infected Syrian golden hamster assessed as mean viral titer per 0.1 g of liver at 60 mg/kg, po twice daily for 7 days administered 4 hrs before viral-challenge measured on day 7 of viral infection; type: functional
Punta Toro virus [4] = test: Antiviral activity against 500 PFU Punta Toro virus Adames infected C57BL/6 mouse assessed as animals with detectable virus level in liver at 100 mg/kg, po twice daily administered 4 hrs before viral challenge measured on day 4 of viral infection; type: functional
Outline: (§2)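 T-705 was suspended in 0.4% carboxymethylcellulose and given by oral gavage twice daily. Mice were infected subcutaneously with PTV. Five mice per group (10 placebo) were sacrificed on day 3 or 4. Liver homogenate or serum was serially diluted onto triplicate LLC-MK2 monolayers, and CPE was read at 6–8 days. The detection limit was 2.8 log10 CCID50 per 0.1 g liver or 0.1 ml serum.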

Punta Toro virus [5] = test: Antiviral activity against Punta Toro virus Adames infected Syrian golden hamster assessed as animals with detectable virus level in liver at 60 mg/kg, po twice daily administered 4 hrs before viral challenge measured on day 4 of viral infection; type: functional
Punta Toro virus [6] = test: Antiviral activity against Punta Toro virus Adames infected Syrian golden hamster assessed as mean viral titer per 0.1 g of liver at 15 mg/kg, po twice daily administered 4 hrs before viral challenge measured on day 4 of viral infection; type: functional
Pichinde virus [7] = test: Antiviral activity against Pichinde virus An 4763 infected Syrian golden hamster assessed as mean day of death at 15 mg/kg, po twice daily for 7 days administered 4 hrs before viral-challenge; type: functional
Pichinde virus [8] = test: Antiviral activity against Pichinde virus An 4763 infected Syrian golden hamster assessed as animals with detectable virus level in liver at 60 mg/kg, po twice daily for 7 days administered 4 hrs before viral-challenge measured on day 7 of viral infection; type: functional
Punta Toro virus [9] = test: Antiviral activity against 500 PFU Punta Toro virus Adames infected C57BL/6 mouse assessed as mean viral titer per 0.1 g of liver at 10 mg/kg, po twice daily administered 4 hrs before viral challenge measured on day 3 of viral infection; type: functional
Outline: (§3)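 Mice were infected subcutaneously with PTV and dosed by oral gavage twice daily; 5 per group (10 placebo) were killed on day 3 or 4. Liver homogenate or serum was serially diluted onto triplicate LLC-MK2 monolayers, and CPE was read 6–8 days later. 50% endpoints gave log10 CCID50 per 0.1 g liver or 0.1 ml serum. Detection range was 2.8–9.5; undetectable samples were assigned <2.8.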

Punta Toro virus [10] = test: Antiviral activity against 500 PFU Punta Toro virus Adames infected C57BL/6 mouse assessed as mean viral titer per 0.1 g of liver at 200 mg/kg, po twice daily administered 4 hrs before viral challenge measured on day 4 of viral infection; type: functional; outline: as §3
Punta Toro virus [11] = test: Antiviral activity against Punta Toro virus Adames infected Syrian golden hamster assessed as mean viral titer per 0.1 mL of serum at 60 mg/kg, po twice daily administered 4 hrs before viral challenge measured on day 4 of viral infection; type: functional
Punta Toro virus [12] = test: Antiviral activity against 500 PFU Punta Toro virus Adames infected C57BL/6 mouse assessed as animals with detectable virus level in serum at 100 mg/kg, po twice daily administered 4 hrs before viral challenge measured on day 4 of viral infection; type: functional; outline: as §2
Punta Toro virus [13] = test: Antiviral activity against 500 PFU Punta Toro virus Adames infected C57BL/6 mouse assessed as mean serum ALT levels at 30 mg/kg, po twice daily administered 4 hrs before viral challenge measured on day 3 of viral infection; type: functional
Outline: (§4)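 C57BL/6 mice received subcutaneous PTV, then oral gavage twice daily for 5–7 days. T-705 was given in 0.4% CMC and ribavirin in saline. Five mice per group (10 placebo) were killed on day 3 or 4, and serum was collected. ALT activity was measured by kinetic assay. Three sham-infected mice set baselines.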

Pichinde virus [14] = test: Antiviral activity against Pichinde virus An 4763 infected Syrian golden hamster assessed as mean viral titer per 0.1 mL of serum at 60 mg/kg, po twice daily for 7 days administered 4 hrs before viral-challenge measured on day 7 of viral infection; type: functional
Punta Toro virus [15] = test: Antiviral activity against Punta Toro virus Adames infected Syrian golden hamster assessed as animals with detectable virus level in liver at 15 mg/kg, po twice daily administered 4 hrs before viral challenge measured on day 4 of viral infection; type: functional
Punta Toro virus [16] = test: Antiviral activity against 500 PFU Punta Toro virus Adames infected C57BL/6 mouse assessed as mean viral titer per 0.1 g of liver at 30 mg/kg, po twice daily administered 4 hrs before viral challenge measured on day 3 of viral infection; type: functional; outline: as §3
Punta Toro virus [17] = test: Antiviral activity against 500 PFU Punta Toro virus Adames infected C57BL/6 mouse assessed as mean serum ALT levels at 5 mg/kg, po twice daily administered 4 hrs before viral challenge measured on day 3 of viral infection; type: functional; outline: as §4
Pichinde virus [18] = test: Antiviral activity against Pichinde virus An 4763 infected Syrian golden hamster assessed as animals with detectable virus level in liver at 30 mg/kg, po twice daily for 7 days administered 4 hrs before viral-challenge measured on day 7 of viral infection; type: functional
Pichinde virus [19] = test: Antiviral activity against Pichinde virus An 4763 infected Syrian golden hamster assessed as survival at 50 mg/kg, po twice daily for 7 days administered 24 hrs post viral-challenge; type: functional, organism-based; parameters: dose 50 mg/kg
Pichinde virus [20] = test: Antiviral activity against Pichinde virus An 4763 infected Syrian golden hamster assessed as animals with detectable virus level in serum at 40 mg/kg, po twice daily for 7 days administered 4 hrs before viral-challenge measured on day 7 of viral infection; type: functional

Row | SMILES | Activity (Punta Toro virus [1]) | Activity (Punta Toro virus [2]) | log10CCID50 (Pichinde virus [3]) | Activity (Punta Toro virus [4]) | Activity (Punta Toro virus [5]) | log10CCID50 (Punta Toro virus [6]) | Activity (Pichinde virus [7]) | Activity (Pichinde virus [8]) | log10CCID50 (Punta Toro virus [9]) | log10CCID50 (Punta Toro virus [10]) | log10CCID50 (Punta Toro virus [11]) | Activity (Punta Toro virus [12]) | Activity (Punta Toro virus [13]) | log10CCID50 (Pichinde virus [14]) | Activity (Punta Toro virus [15]) | log10CCID50 (Punta Toro virus [16]) | Activity (Punta Toro virus [17]) | Activity (Pichinde virus [18]) | Activity (Pichinde virus [19]) | Activity (Pichinde virus [20])
1 | NC(=O)c1nc(F)cnc1O [FAVIPIRAVIR] | >21 days | >21 days | <2.8 | 0% | 20% | >6.9 | 11.1 days | 0% | <2.8 | <2.8 | <3.8 | 0% | 9 IU/L | <2.8 | 100% | <2.8 | 2461 IU/L | 100% |  | 
2 | NC(=O)c1ncn([C@@H]2O[C@H](CO)[C@@H](O)[C@H]2O)n1 [RIBAVIRIN] |  |  |  |  |  |  |  |  |  |  |  |  |  |  |  |  |  |  | Active | 40%
